eIF2B yeast act = eIF2B (yeast) activity modulation; S. cerevisiae eIF2B-epsilon R284H, GCN4-lacZ luminescence; inhibition, % at 25 µM (by protocol); actives 0.91% (n = 27,000); AID 688;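 active = mutant luminescence inhibited past about 50% while wild type luminescence and mutant growth stay under set limits, limit read from the data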
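System: Yeast eIF2B-epsilon R284H mutant carrying GCN4–beta-galactosidase fusion | Read-out basis: Percent inhibition, luminescence and growth | Compound: 25 µM single dose | Times: 16 h at 30 °C exposure | Measured by: Luminescence and A595 | Buffer or medium: YPD medium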
Yeast tox = Compounds toxic to wild-type S. cerevisiae growth. A595 turbidity, 16 h. growth inhibition, % at 25 µM (by protocol). actives 0.3% (n = 30,000). AID 685;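 active = mutant and wild-type yeast strains alike exhibit over 30% growth inhibition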;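 also: 0% = untreated cell controls and 100% = YPD media blanks without cells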
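system = S. cerevisiae wild-type or eIF2Bepsilon-R284H mutant strain | buffer or medium = YPD medium | dosing = one dose, 25 µM compound, 0.2% DMSO | schedule = 16 h at 30 °C | measured by = A595 turbidity | evaluation = growth inhibition (%) versus cell controls and blanks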
Starred values were filed as active, the others as inactive; . = no result shown. In the library only some 1% were active in any assay of this set; here they are far more common.

SMILES	eIF2B yeast act	Yeast tox
CC1CC(NS(=O)(=O)c2cccs2)CC(C)(C)C1 (stereo not drawn)	18	0
COc1ccc(C(=O)Nc2nnc(-c3ccccc3)o2)cc1OC	21	14
Cc1ccc(C(=O)Nc2nnc(C3CCCCC3)s2)o1	.	10
O=C(c1ccc(Br)o1)N1CCCc2ccccc21	53*	-17
CN1C(=O)NC(c2ccccc2)C2=C1CN(CCc1ccccc1)C2=O (stereo not drawn)	-25	21
N#Cc1cc2c(nc1SCC(=O)Nc1sc3c(c1C#N)CCC3)CCCCCC2	.	18
Cc1ccnc2nc(C(=O)Nc3ccc(N4CCOCC4)cc3)nn12	53*	24
O=C(c1ccc(Cl)cc1)N1CCN(c2ccc(F)cc2)CC1	42	59*

Compound activity (PubChem BioAssay)
